Entries after “also recorded” stand apart in the source; their conditions may differ.
Key:
[1] = system: human colorectal carcinoma cells (HCT-116); test: Antiproliferative activity by the MTT assay, HCT-116; assay type: cell-based; conditions: for IC50: Homo sapiens, HCT-116, 48 h, read-out: IC50 HCT-116; for inhibitory action on HCT-116 cells: MTT, 48 h post treatment, result in words
In short: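 HCT-116 cells grown in DMEM with L-glutamine, fetal bovine serum, selenium chloride and penicillin-streptomycin; exposed to test compound at 0.06–0.7 mg/mL for 48 h, untreated wells as control. MTT (5.0 mg/mL) added for 4 h, then DMSO; absorbance read at 570 nm. Percent viability calculated relative to control; one-way ANOVA with Student's t-test for p-values.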

[2] = system: HCT-116 cells; test: Nuclear DNA staining; assay type: cell-based, human; conditions: 0.1 mg/mL, 48 h, compared to nontreated control
In short: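 HCT-116 cells exposed to test compound at 0.1 mg/mL for 48 h alongside untreated controls. Cells then fixed in 4% paraformaldehyde, permeabilised with Triton X-100 in PBS and stained with DAPI. Nuclei imaged by confocal scanning microscopy at 200× magnification and scored for loss of staining, condensation and disintegration.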

Compound | IC50 [1] [µM] | inhibitory action on HCT-116 cells [1] | nuclear staining / nuclear disintegration of DAPI stained HCT-116 cells [2]
CC(C)(C(=O)O)C(O)c1ccc(Cl)cc1 (stereo not shown) [compound 1, 3-(4-chlorophenyl)-3-hydroxy-2,2-dimethylpropanoic acid] | 1270 ± 40 | showed inhibitory activities | 
CN(C)c1ccc(C=NNC(=O)C(C)(C)C(O)c2ccc(Cl)cc2)cc1 (stereo not shown) [compound 3, 3-(4-chlorophenyl)-N′-(4-(dimethylamino)benzylidene)-3-hydroxy-2,2-dimethylpropanehydrazide] | 267 ± 30 | showed inhibitory activities | significant loss (arrows) of staining; also recorded: significant loss of nuclear staining
CC(C)(C(=O)NN)C(O)c1ccc(Cl)cc1 (stereo not shown) [compound 2, 3-(4-chlorophenyl)-3-hydroxy-2,2-dimethylpropanehydrazide] | 1650 ± 60 | showed inhibitory activities | 

Source: PMC7931189 (ACS Omega, 2021)
